Drawing on ChEMBL document CHEMBL4513216, “Probing the Open Global Health Chemical Diversity Library for Multistage-Active Starting Points for Next-Generation Antimalarials” (ACS Infect Dis, 2020), this text covers cytotoxicity for 40 compounds.

A short description of this data set: Toxicity liver stage against HepG2, at 10uM. Type of data set: cell-based. The arrangement: test concentration 10 uM, cell line HepG2-A16-CD81EGFP. The note with it: human, HepG2-A16-CD81EGFP cells; read-out: INHIBITION
Summed up: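 Uninfected HepG2-A16-CD81EGFP cells, 3 × 10^3 per well, 1536-well, plated on prespotted compound at 10 μM final, parasite-free screening media added to match infected plates; puromycin 10 μM positive, DMSO 0.5% negative; run in parallel with 48 h PbLuc assay at 37 °C, 5% CO2; viability by CellTiter-Glo luminescence, normalized to controls.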
Regarding `Cc1nnc(CN2CCOC(c3ccc(Cl)cc3)C2)o1` (stereo not given), the cytotoxicity at 10 µM is 5.33%.

As for `Cn1c2c(ccc1=O)CC(NC(=O)Cc1ccsc1)CC2` (stereo not given), the cytotoxicity at 10 µM is 4.08%. With `c1coc(CN2CCn3c(CN4CCOCC4)nnc3C2)c1`, the cytotoxicity at 10 µM worked out at 9.1%. As for `O=S(=O)(C1CC1)N1CCC2(CC1)COC(COc1cccnc1)C2` (stereo not given), the cytotoxicity at 10 µM stood at 9.49%. For `COc1cc(CC(O)CO)c(OC)c2c1OCO2` (stereo not given), the cytotoxicity at 10 µM is -9.96%. To `CS(=O)(=O)Nc1ccn(Cc2cccc(F)c2)n1` belongs 13.1%; to `CCc1cc(=O)n(CC(=O)N2CCCC2)c(-c2ccc(F)cc2)n1`, 8.66%.

As for `CNC(=O)c1cc(-c2ccccc2)nc2ncnn12`, the cytotoxicity at 10 µM is -4.66%. For `O=C(CCn1ccnc1)N1CCCC(n2cncn2)C1` (stereo not given) the value was 0.0383%; for `CCOCc1cccc(NCc2c[nH]nc2-c2cccnc2)c1`, -3.9%.

Take `CN(C)c1ncccc1CNc1snc(Cl)c1C#N`: the cytotoxicity at 10 µM is -5.1%. For `COc1cccc(Cc2nnc(SCCS(C)(=O)=O)o2)c1`, the cytotoxicity at 10 µM came out at 2.72%. For `CC1COCCN1c1ncnc2sccc12` (stereo not given) the value was 14.1%; for `Cc1nnc(C(NS(=O)(=O)c2cc(C#N)ccc2C)C(C)C)[nH]1` (stereo not given), 4.98%; for `CSc1ccsc1C(=O)NS(=O)(=O)c1cnn(C)c1`, -5.35%. `CCc1nc(CN2CCCC2C(=O)NC)cs1` (stereo not given): the cytotoxicity at 10 µM was -3.09%. To `NC(=O)CNC(=O)c1ccc(CNCc2ccc(Cl)cc2Cl)cc1` belongs -41.5%; to `CCC(CC(=O)Nc1ccc2c(c1)CC(=O)N2)c1ccccc1` (stereo not given), -1.06%.

For the compound `FC(F)(F)c1n[nH]c2c1CN(Cc1cn3ccccc3n1)CC2`, the cytotoxicity at 10 µM is 7.76%. For `N#Cc1ccc(N2CCCN(CC(=O)N3CCNC(=O)C3)CC2)cc1` the value was 5.27%. Take `CNC(=O)Cc1noc(Cc2cccc(Br)c2)n1`: the cytotoxicity at 10 µM turned out to be 1.06%. Regarding `COCC(=O)N1CCC2(CC1)c1ccccc1[C@@H](N1CCSCC1)[C@@H]2O`, the cytotoxicity at 10 µM was 4.58%. As for `CN(Cc1cc(C2CC2)on1)C(=O)C(c1cccnc1)N1CCCC1` (stereo not given), the cytotoxicity at 10 µM was -41.6%.

For the compound `CN1CCc2[nH]nc(C(=O)N3CCC4(CN(C)C(=O)O4)C3)c2C1` (stereo not given), the cytotoxicity at 10 µM was -46.4%. For `O=C(CN1CC(c2ccccc2)CC1=O)N1CCC(c2ncc[nH]2)CC1` (stereo not given) the value was -0.234%; for `CCCc1cncnc1N1CCC(NCc2ccncc2)CC1`, 6.31%; for `COCC(C)Nc1ccc(-c2nc(Cc3ccc(F)cc3)no2)cn1` (stereo not given), 7.22%. To `CS(=O)(=O)N1CCC(NCC2(N3CCOCC3)CCCCC2)CC1` belongs -3.27%; to `CNC1CCN(C2CCN(c3ccc(-c4ccco4)cc3)CC2)CC1`, -22.4%. As to `Cn1cc(CN(Cc2cccc(-n3cccn3)c2)C2CC2)cn1`, the cytotoxicity at 10 µM was -15.4%.

For `CC[C@H]1CN(C(=O)c2cnc(CN3CCCC3)s2)CC[C@@]1(C)O`, the cytotoxicity at 10 µM was -16%. For `CCOc1ccc(Cl)c(C(=O)NC)n1`, the cytotoxicity at 10 µM was -4.63%. For `CCOc1ccc(CC(CNC(=O)c2ccoc2C)C(N)=O)cc1` (stereo not given) the value was 7.87%. To `CCOc1ccc(CC(=O)N2CCN(c3nccn3CC)CC2)cc1` belongs 11.1%; to `Cc1ccc(CN[C@@H]2COC[C@H]2c2ccc(F)cc2)cc1C`, 9.07%; to `CC(=O)N1CCO[C@@H]2CN(C(=O)c3ccc4ncccc4c3)CC[C@@H]2C1`, 8.22%.

In the case of `CCCN1CCCn2c(nc(CNC(=O)N3CCCC3)cc2=O)C1`, the cytotoxicity at 10 µM was determined as 12.1%. For `Cc1nc(COC[C@@H]2CCC[C@@]23CNCCO3)cs1` the value was 3.29%. For `CCOc1ccc2ccccc2c1CNCC1CCNCC1` the value was -9.67%; for `O=C1NC2(CCN(Cc3nccs3)CC2)CC1c1ccncc1` (stereo not given), -1.31%.
